The source of these data is ChEMBL document CHEMBL2424628, “Discovery of potent and selective nonsteroidal indazolyl amide glucocorticoid receptor agonists” (Bioorg Med Chem Lett, 2013).

The target in assay [1] is T1, Glucocorticoid receptor (Homo sapiens, UniProt P04150).
T1 sequence (P04150 whole entry): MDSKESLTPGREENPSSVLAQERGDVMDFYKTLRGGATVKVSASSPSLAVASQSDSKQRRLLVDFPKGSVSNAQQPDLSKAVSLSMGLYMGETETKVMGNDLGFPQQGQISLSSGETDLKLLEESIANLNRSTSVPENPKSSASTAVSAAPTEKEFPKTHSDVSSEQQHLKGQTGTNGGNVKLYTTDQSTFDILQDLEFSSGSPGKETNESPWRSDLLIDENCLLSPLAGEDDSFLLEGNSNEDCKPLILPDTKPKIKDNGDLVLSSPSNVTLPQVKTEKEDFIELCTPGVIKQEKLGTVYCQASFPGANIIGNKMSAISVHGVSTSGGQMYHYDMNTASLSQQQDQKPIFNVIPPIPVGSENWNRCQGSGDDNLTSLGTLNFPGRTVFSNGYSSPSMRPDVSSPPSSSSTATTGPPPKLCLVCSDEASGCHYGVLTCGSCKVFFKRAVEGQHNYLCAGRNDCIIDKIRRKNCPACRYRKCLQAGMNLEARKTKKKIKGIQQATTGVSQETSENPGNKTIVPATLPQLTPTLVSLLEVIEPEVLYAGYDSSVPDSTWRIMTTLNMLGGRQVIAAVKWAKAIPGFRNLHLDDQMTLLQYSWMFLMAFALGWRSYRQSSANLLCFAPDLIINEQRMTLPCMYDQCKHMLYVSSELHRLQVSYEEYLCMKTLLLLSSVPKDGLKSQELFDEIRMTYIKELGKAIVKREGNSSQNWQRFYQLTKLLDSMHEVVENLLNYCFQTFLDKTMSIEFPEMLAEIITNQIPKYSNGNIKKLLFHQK
The experiment in a line: Agonist activity at glucocorticoid receptor in human A549 cells assessed as inhibition of PMA-induced AP-1 activation by luciferase reporter gene assay. In kind it is cell-based.

For assay [2], the species on record is Homo sapiens. The experiment in a line: Selectivity ratio of Ki for progesterone receptor (unknown origin) to Ki for glucocorticoid receptor (unknown origin).
For assay [3], the target named is T2, Progesterone receptor (Homo sapiens, UniProt P06401).
T2 sequence (P06401 whole entry): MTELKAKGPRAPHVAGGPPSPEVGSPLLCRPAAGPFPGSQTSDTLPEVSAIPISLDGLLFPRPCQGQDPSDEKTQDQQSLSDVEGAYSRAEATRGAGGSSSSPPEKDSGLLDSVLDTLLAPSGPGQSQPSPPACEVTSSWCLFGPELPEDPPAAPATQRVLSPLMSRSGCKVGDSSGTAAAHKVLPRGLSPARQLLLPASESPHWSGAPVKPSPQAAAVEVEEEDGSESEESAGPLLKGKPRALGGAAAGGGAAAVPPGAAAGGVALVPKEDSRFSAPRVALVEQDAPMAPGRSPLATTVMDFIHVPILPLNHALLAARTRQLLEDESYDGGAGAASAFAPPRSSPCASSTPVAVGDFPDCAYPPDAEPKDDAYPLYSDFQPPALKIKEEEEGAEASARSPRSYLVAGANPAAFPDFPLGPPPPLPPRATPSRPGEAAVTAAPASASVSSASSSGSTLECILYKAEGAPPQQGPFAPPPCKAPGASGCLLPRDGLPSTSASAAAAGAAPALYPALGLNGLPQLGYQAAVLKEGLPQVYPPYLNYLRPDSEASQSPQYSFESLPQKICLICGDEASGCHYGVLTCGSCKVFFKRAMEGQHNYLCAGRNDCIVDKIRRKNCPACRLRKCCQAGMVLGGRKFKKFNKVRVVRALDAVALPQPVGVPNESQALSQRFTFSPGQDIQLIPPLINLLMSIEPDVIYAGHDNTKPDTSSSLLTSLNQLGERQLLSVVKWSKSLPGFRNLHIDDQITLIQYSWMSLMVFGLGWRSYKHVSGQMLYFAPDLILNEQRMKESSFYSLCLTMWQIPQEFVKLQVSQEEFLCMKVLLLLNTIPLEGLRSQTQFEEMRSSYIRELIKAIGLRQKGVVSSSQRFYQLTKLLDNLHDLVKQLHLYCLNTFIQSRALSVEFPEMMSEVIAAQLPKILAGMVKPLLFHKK
The experiment in a line: Binding affinity to progesterone receptor (unknown origin) by fluorescence polarization assay. In short, it runs like this: (§1)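 Fluorescence polarization competition between test compound and a fluorescently labeled ligand for full-length receptor or its ligand binding domain. IC50 from a four-parameter logistic fit of the polarization signal, converted to Ki with Cheng–Prusoff […]. Means of duplicate experiments.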

In assay [4] the target is T3, Glucocorticoid receptor (Homo sapiens) (UniProt P04150).
T3 sequence (whole entry): T1 sequence (P04150 whole entry)
Kind of assay: Agonist activity at glucocorticoid receptor in human A549 cells assessed as inhibition of PMA-induced AP-1 activation by luciferase reporter gene assay relative to dexamethasone. In kind it is cell-based. In short, it runs like this: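 A549 lung epithelial cells stably carrying a luciferase reporter with 5 copies of the AP-1 response element; AP-1 induced with PMA (15 ng/ml). Compound inhibition of induction read as decreased luciferase. […] Means of two or more experiments in triplicate.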

Assay [5] is filed under the species Homo sapiens. The experiment in a line: Selectivity ratio of Ki for androgen receptor (unknown origin) to Ki for glucocorticoid receptor (unknown origin).
Assay [6] deals with T1, Glucocorticoid receptor. Kind of assay: Binding affinity to glucocorticoid receptor (unknown origin) by fluorescence polarization assay.
Assay [7] addresses T4, Androgen receptor (Homo sapiens, UniProt P10275).
T4 sequence (P10275 whole entry): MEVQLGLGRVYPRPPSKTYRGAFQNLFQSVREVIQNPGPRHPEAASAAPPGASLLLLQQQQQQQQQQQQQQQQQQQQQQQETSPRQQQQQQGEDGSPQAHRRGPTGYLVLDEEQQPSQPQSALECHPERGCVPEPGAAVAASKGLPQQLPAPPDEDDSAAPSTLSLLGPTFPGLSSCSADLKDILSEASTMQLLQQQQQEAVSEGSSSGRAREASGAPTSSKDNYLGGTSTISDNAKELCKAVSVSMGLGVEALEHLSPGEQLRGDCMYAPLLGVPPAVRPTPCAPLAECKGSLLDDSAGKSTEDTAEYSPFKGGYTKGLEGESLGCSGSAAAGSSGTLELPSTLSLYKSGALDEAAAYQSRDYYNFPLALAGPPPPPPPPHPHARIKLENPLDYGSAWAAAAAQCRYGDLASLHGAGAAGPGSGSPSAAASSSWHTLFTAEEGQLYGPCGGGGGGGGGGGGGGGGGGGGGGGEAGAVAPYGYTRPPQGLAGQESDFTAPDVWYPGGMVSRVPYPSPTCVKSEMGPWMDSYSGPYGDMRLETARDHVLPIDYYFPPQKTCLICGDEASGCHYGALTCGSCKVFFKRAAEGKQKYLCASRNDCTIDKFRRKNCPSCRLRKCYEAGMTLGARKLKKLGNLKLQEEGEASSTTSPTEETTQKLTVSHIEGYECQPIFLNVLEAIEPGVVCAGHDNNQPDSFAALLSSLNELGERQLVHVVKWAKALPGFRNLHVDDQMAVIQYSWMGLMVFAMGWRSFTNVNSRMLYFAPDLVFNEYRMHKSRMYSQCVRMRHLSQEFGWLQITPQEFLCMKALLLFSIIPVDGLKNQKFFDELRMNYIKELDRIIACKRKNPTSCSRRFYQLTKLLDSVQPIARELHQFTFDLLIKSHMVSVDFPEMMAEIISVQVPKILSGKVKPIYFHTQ
The experiment in a line: Binding affinity to androgen receptor (unknown origin) by fluorescence polarization assay. In outline:
as §1

Molecules are shown by their SMILES.

For `CC(C)(C(=O)Nc1nncs1)[C@@H](c1ccccc1)c1ccc2c(cnn2-c2ccc(F)cc2)c1`, the EC50 in assay [1] turned out to be 0.0024 µM. For the same molecule, the Ratio Ki is 10 in assay [2] and over 1000 in assay [5]. In addition, the Ki in assay [3] was 0.107 µM; in assay [6] it was 0.0051 µM; in assay [7], over 25 µM. Moreover, the Efficacy in assay [4] amounted to 93%.

For `CC(C)(C(=O)Nc1nncs1)[C@H](c1ccccc1)c1ccc2c(cnn2-c2ccc(F)cc2)c1`, in assay [1], the EC50 was found to be 0.092 µM. For the same molecule, the Ratio Ki in assay [2] is 10; in assay [5], over 1000. The values for the Ki in assay [3], in assay [6] and in assay [7] were 0.056 µM, 0.0067 µM and over 25 µM, respectively. In assay [4], the Efficacy was 50%.
